# Screening data (PubChem BioAssay)
# This is a sample that favours compounds with a hit; in the whole collection about 1.7% have one here.
# PfHsp90 set2: inhibits growth of yeast expressing Plasmodium falciparum Hsp90; S. cerevisiae expressing PfHsp90, BacTiter-Glo ATP, 48 h; yeast lacking PDR1 and PDR3 efflux regulators; inhibition, % at 9.4 µM; 310,000 tested, 0.32% active; AID 504621;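 active means every replicate shows inhibition above about 80%, whatever the replicate mean, limit read from the data; inconclusive means mean inhibition reaches the set limit but some replicate falls short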
# FN deposition inh: fibronectin deposition inhibition; AH1F fibroblasts, Alexa488-fibronectin deposition fluorescence, overnight; inhibition, % at 12.6 µM; 350,000 tested, 0.086% active;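 active means mean inhibition across replicates of 30% or more, regardless of how many single replicates reach that level; inconclusive means mean under 30% yet at least half of replicates reach 30%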
#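 Material: AH1F fibroblast monolayer depositing Alexa488-labelled fibronectin into matrix / Amount: 10000 AH1F cells per well / Signal: fluorescence 485/525 nm / Medium: DMEM, 2% serum / Compound: single dose, pinned / Incubation: 1 h cell adhesion before compound, then overnight fibronectin incubation / Reagent: Alexa488-FN, 24 nM final / Read-out: inhibition of fibronectin deposition signal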
# CSC inhib: blocks cancer stem cells; 300,000 tested, 1.1% active; inhibition, % at 7.5 µM; cancer stem cell-like cells viability, luminescence; in the data active means inhibition above about 75%; inconclusive means no clear call, values can overlap the other calls; tested in HMLE shEcad cells
# SKKanGAS inh: blocks kanamycin growth of S. pyogenes SKKanGAS strain. 300,000 tested, 1.3% active. inhibition, % at 7.5 µM. BacTiter-Glo, 6 h;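 active means mean replicate score, as percent of positive control median, at least 50; inconclusive means mean below 50 but one replicate at or above 50; inactive means mean and every replicate below 50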;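 further: strain carries kanamycin resistance gene driven by streptokinase promoter and grows in 40 µg/ml kanamycin; loss of luminescence reflects streptokinase promoter inhibition or plain growth inhibition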
# Rtt109 HAT inh: C. albicans Rtt109 histone acetyltransferase inhibition; Q5AAJ8; purified Rtt109/Vps75, ThioGlo CoA-SH fluorescence, 4 h; inhibition, % at 34.9 µM; 330,000 tested, 0.16% active;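 active means inhibition of at least 50% in every replicate; inconclusive means best replicate reaches 50% inhibition but some replicates fall short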
# Target sequence (Q5AAJ8 whole entry, looked up): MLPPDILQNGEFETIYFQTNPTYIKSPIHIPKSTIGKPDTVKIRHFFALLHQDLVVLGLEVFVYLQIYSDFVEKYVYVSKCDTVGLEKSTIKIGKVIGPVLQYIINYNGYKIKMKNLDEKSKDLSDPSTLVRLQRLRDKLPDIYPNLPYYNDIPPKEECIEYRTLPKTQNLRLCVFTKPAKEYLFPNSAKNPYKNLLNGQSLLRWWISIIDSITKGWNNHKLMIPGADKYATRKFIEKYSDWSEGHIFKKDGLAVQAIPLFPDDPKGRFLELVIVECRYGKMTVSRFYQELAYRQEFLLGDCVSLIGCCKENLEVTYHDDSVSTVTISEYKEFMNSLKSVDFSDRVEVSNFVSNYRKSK
# PglD DTNB: blocks C. jejuni PglD acetyltransferase activity; purified PglD enzyme, DTNB colorimetric CoA detection; inhibition, % at 12.5 µM; 360,000 tested, 0.098% active; in the data active means inhibition above about 16%, passing the limit was not always enough; inconclusive means no clear call, values can overlap the other calls
# Hits are given with their value; - = inactive; ? = inconclusive; . = no result shown.
SMILES,PfHsp90 set2,FN deposition inh,CSC inhib,SKKanGAS inh,Rtt109 HAT inh,PglD DTNB
COc1ccc(C(=O)/C=C2/C(=O)Nc3ccccc32)c(OC)c1,-,-,75,-,-,.
CCN(CC)CCCNc1nc(N)c([N+](=O)[O-])c(N2CCCCCC2)n1,-,-,-,66,.,.
CCN(CC)S(=O)(=O)c1cccc(NC(=O)c2cncc(Br)c2)c1,-,-,-,-,-,.
CC(C)(C)c1ccc(/C=C(\c2nc3ccccc3[nH]2)S(=O)(=O)c2ccccc2)cc1,-,.,125.4,-,-,-
O=C(/C=C/c1ccccn1)c1cc(Br)ccc1O,104,-,-,-,-,-
CC(=O)Nc1ccc(OCC(O)CN2CCN(c3ccc(C)c(Cl)c3)CC2)cc1 (stereo not drawn),-,.,119.8,-,-,.
CCC1CCCCN1S(=O)(=O)c1ccc(NC(=O)c2nc(S(C)(=O)=O)ncc2Cl)cc1 (stereo not drawn),-,39,115,51,-,-
COc1cc2c(O)c3c(c(-c4ccc5c(c4)OCO5)c2cc1OC)C(=O)OC3,-,-,91,-,-,-
COc1ccc(-n2sc3c(c2=S)-c2cc(OC)ccc2NC3(C)C)cc1,-,.,129,-,-,-
C[C@H]1CN([C@@H](C)CO)C(=O)Cc2cc(N(C)C)ccc2O[C@@H]1CN(C)CC1CC1,.,-,.,.,.,-
CC1=NN(c2nc3ccccc3[nH]2)C(=O)C1Cc1ccccc1 (stereo not drawn),.,.,100,89,.,-
CCOc1ccccc1/C=N/NC(=O)c1c(C)nc2ccc(Br)cn12,-,-,-,-,-,-
O=C(Nc1ccc(S(=O)(=O)N2CCOCC2)cc1)c1ccco1,.,-,-,-,-,-
C=CCNCCCOc1ccc(Cl)cc1C(C)(C)C,-,-,104,-,-,.
COc1ccc(/C=C2\SC(=S)NC2=O)cc1OS(=O)(=O)c1ccc(NC(C)=O)cc1,-,-,.,-,-,.
COc1cccc2sc(Nc3nc(-c4ccccn4)cs3)nc12,107.0,.,.,99.5,-,-
CCCc1c(C(=O)N/N=C/c2ccc(OCc3ccccc3)c(OC)c2)nnn1-c1nonc1N,-,-,-,-,-,-
O=C(Nc1nnc(-c2ccco2)o1)c1cccc(Cl)c1,-,.,-,88.1,-,.
COc1cc(C2NC(=O)C(C#N)=C(S)N2c2ccccc2)ccc1OC(C)C (stereo not drawn),-,.,-,-,122,-
Brc1cccc(OCCN2CCc3ccccc3C2)c1,-,-,84,-,-,-
O=c1ccc(N=Nc2ccccc2)ccc1O,124.9,-,-,90.5,-,-
OC(CNCCc1ccc(C(F)(F)F)cc1)COc1ccc2ccccc2c1 (stereo not drawn),-,.,77,-,-,.
Cc1cc(N2CCN(C)CC2)ccc1NC(=O)c1ccc(-c2ccc(Cl)cc2)o1,-,-,?,-,-,-
COc1cc(NC(=O)C2=C(N3CCOCC3)/C(=C\c3ccc(N(C)C)cc3)CCC2)cc(OC)c1OC,-,-,87,-,-,.
CC(=O)NC(c1cccs1)c1cc([N+](=O)[O-])c2cccnc2c1O (stereo not drawn),-,-,98.5,-,-,.
SMILES,PfHsp90 set2,FN deposition inh,CSC inhib,SKKanGAS inh,Rtt109 HAT inh,PglD DTNB
Cc1nc2c(-c3ccc(F)cc3)c(C)nn2c(C)c1CCC(=O)Nc1ccccc1,-,-,-,-,?,-
CC1=NOC(=O)/C1=C/c1ccc(-c2ccc(Cl)cc2)o1,105,.,-,.,-,-
Cc1cc2oc(=O)cc(CNc3ccccc3F)c2cc1O,-,-,-,51,.,.
CCCCc1ccc(-n2c(Cc3cccs3)n[nH]c2=S)cc1,-,-,-,-,72,.
Cc1cc(C)c2c(n1)sc1c(O)cc(=O)[nH]c12,-,-,-,-,-,-
C[C@@H]1CCCCO[C@H](CN(C)S(=O)(=O)c2ccc(Cl)cc2)[C@@H](C)CN([C@@H](C)CO)C(=O)c2cc(NC(=O)CCC(F)(F)F)ccc2O1,.,-,.,.,.,-
C[C@H](CO)N1C[C@H](C)[C@@H](CN(C)C(=O)Nc2cccc3ccccc23)Oc2ccc(NC(=O)Cn3cnnn3)cc2CC1=O,.,-,.,.,.,.
C[C@H]1CN([C@@H](C)CO)C(=O)c2cccc(NC(=O)c3ccc(-c4nccs4)cc3)c2O[C@@H]1CN(C)C,.,-,.,.,.,21
CCC1CCCCN1S(=O)(=O)c1ccc(NC(=O)c2ccncc2)cc1 (stereo not drawn),-,.,-,-,-,-
CCCNC(=O)N(C)C[C@@H]1Oc2cc(C3=CCCC3)ccc2S(=O)(=O)N([C@@H](C)CO)C[C@H]1C,.,.,.,.,.,-
C=CCNc1nc(N)c([N+](=O)[O-])c(N2CCCCCC2)n1,-,-,-,-,-,-
C[C@@H]1CN([C@@H](C)CO)C(=O)c2cc(NS(C)(=O)=O)ccc2O[C@H]1CN(C)S(C)(=O)=O,.,.,.,.,.,-
O=C([C@@H]1[C@@H](CO)[C@@H]2Cn3c(ccc(-c4ccccc4)c3=O)[C@@H]2N1CCC(F)(F)F)N1CCOCC1,.,.,.,.,.,-
Cc1onc(-c2ccccc2)c1C(=O)NC(=S)NNC(=O)c1ccccc1O,100.9,-,-,86.7,-,.
C=CCNCCOCCOc1ccc(Cl)cc1C(C)(C)C,-,-,-,-,-,.
COc1ccc(NC(=O)N(C)C[C@@H]2OCCCC[C@H](C)Oc3ccc(NC(=O)CCC(F)(F)F)cc3C(=O)N([C@@H](C)CO)C[C@@H]2C)cc1,.,.,.,.,.,-
CCCNC(=O)C[C@H]1C[C@H]2c3cc(NC(=O)Cc4ccncc4)ccc3O[C@H]2[C@H](CO)O1,.,-,.,.,.,-
Cc1ccc(C(=O)Nc2cccc(C(F)(F)F)c2)cc1NC(=O)c1c[nH]c2cc(C(F)(F)F)ccc2c1=O,-,-,-,.,-,-
COc1cccc(/C=N/NC(=O)c2c(C)nc3ccc(Br)cn23)c1O,-,.,89,66,-,-
O=C(NCc1ccccn1)c1ccc2c(=O)n3nc(Nc4ccccc4)sc3nc2c1,-,-,-,-,-,-
O=C(C[C@H]1C=C[C@@H](NC(=O)Nc2cc(F)ccc2F)[C@@H](CO)O1)NCCCN1CCOCC1,.,-,.,.,.,-
CN(C)CC(=O)N1[C@H](C#N)[C@@H](c2ccccc2-c2cccc(C(=O)N(C)C)c2)[C@H]1CO,.,-,.,.,.,.
